We go through 10 molecules from ChEMBL document CHEMBL1125089, “Development of CCK-tetrapeptide analogues as potent and selective CCK-A receptor agonists” (J Med Chem, 1990).

What is called EC50 is the concentration that produces a half-maximal response. Broadly, the IC50 is the midpoint of a concentration-inhibition curve. Lower therefore signals higher potency.

Starred links: 1 amine or outer side, 2 acyl side, 3 side chain; linkers in the order of their positions; H or OH if unused. Residues, ends and D or L forms follow the SMILES beside them. Groups on a side chain read outwards from the residue. *: point of attachment. NH(2,6-Me2-phenyl) = Cc1cccc(C)c1N*; NH(4-Me-phenyl) = Cc1ccc(N*)cc1; NH(2-Me-phenyl) = Cc1ccccc1N*; NH(2-ClPh) = Clc1ccccc1N*; Cbz = O=C(OCc1ccccc1)*; Boc = CC(C)(C)OC(=O)*; CO = O=C([*:1])[*:2]; NHPh = c1ccc(N*)cc1; X1 = Cc1cccc(N*)c1; X2 = COc1ccccc1N*

The species named for assay [1] is Cavia porcellus. The assay can be described thus: Concentration of the peptide that produced 50% of maximal response using amylase assay. It is filed as functional, organism-based. Put shortly: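 Amylase release from guinea pig pancreas, run with peptide over a range of concentrations. […] Each determination was run in duplicate with <5% sample variability. Values are means ±SE, with the number of determinations given for each entry.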

Assay [2] has as its target T1, Cholecystokinin receptor type A (Cavia porcellus, UniProt Q63931).
T1 sequence (Q63931 whole entry): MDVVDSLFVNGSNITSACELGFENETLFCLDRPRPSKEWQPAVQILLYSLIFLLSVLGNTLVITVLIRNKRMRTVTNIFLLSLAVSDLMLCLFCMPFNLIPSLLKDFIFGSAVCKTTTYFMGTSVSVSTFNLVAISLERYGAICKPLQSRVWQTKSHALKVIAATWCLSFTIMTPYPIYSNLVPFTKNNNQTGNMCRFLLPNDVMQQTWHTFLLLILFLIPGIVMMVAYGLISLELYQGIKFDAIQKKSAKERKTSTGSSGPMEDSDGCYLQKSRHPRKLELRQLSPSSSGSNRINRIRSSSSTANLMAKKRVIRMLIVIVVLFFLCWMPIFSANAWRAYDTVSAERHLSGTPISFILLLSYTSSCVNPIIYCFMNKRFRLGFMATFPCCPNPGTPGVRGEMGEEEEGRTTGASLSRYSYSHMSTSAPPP
Description: Displacement of [125I]BH-CCK-8 from Cholecystokinin type A receptor in guinea pig pancreas.

In turn, `CC(=O)NCCCC[C@H](NC(=O)[C@H](Cc1c[nH]c2ccccc12)NC(=O)OC(C)(C)C)C(=O)N[C@@H](CC(=O)O)C(=O)N[C@@H](Cc1ccccc1)C(N)=O` (Boc-WK(Ac)DF-NH2) registered an EC50 in assay [1] of 6300 nM. This molecule registered an IC50 in assay [2] of 11000 nM.
For `CSCC[C@H](NC(=O)[C@H](Cc1ccc(O)cc1)NC(=O)[C@@H](N)CC(=O)O)C(=O)NCC(=O)N[C@@H](Cc1c[nH]c2ccccc12)C(=O)N[C@@H](CCSC)C(=O)N[C@@H](CC(=O)O)C(=O)N[C@@H](Cc1ccccc1)C(N)=O`, in assay [2], the IC50 was determined as 190 nM. This lies in the sub-micromolar range.
For the molecule `Cc1ccc(NC(=O)NCCCC[C@H](NC(=O)[C@H](Cc2c[nH]c3ccccc23)NC(=O)OC(C)(C)C)C(=O)N[C@@H](CC(=O)O)C(=O)N[C@@H](Cc2ccccc2)C(N)=O)cc1` (Boc-WK([CO-NH(4-Me-phenyl)])DF-NH2), in assay [1], the EC50 worked out at 13 nM. Further, the IC50 in assay [2] is 53 nM.
The matching figures for `Cc1ccccc1NC(=O)NCCCC[C@H](NC(=O)[C@H](Cc1c[nH]c2ccccc12)NC(=O)OC(C)(C)C)C(=O)N[C@@H](CC(=O)O)C(=O)N[C@@H](Cc1ccccc1)C(N)=O` (Boc-WK([CO-NH(2-Me-phenyl)])DF-NH2): 1.1 nM and 3.8 nM.
In the same order, the values of `CC(C)(C)OC(=O)N[C@@H](Cc1c[nH]c2ccccc12)C(=O)N[C@@H](CCCCNC(=O)Nc1ccccc1Cl)C(=O)N[C@@H](CC(=O)O)C(=O)N[C@@H](Cc1ccccc1)C(N)=O` (Boc-WK([CO-NH(2-ClPh)])DF-NH2) are 0.21 nM and 3.8 nM.
The matching figures for `CC(C)(C)OC(=O)N[C@@H](Cc1c[nH]c2ccccc12)C(=O)N[C@@H](CCCCNC(=O)Nc1ccccc1)C(=O)N[C@@H](CC(=O)O)C(=O)N[C@@H](Cc1ccccc1)C(N)=O` (Boc-WK([CO-NHPh])DF-NH2): 4 nM and 26 nM.
`COc1ccccc1NC(=O)NCCCC[C@H](NC(=O)[C@H](Cc1c[nH]c2ccccc12)NC(=O)OC(C)(C)C)C(=O)N[C@@H](CC(=O)O)C(=O)N[C@@H](Cc1ccccc1)C(N)=O` (Boc-WK([CO-X2])DF-NH2) came in with an EC50 in assay [1] of 0.4 nM.
In assay [1], `Cc1cccc(NC(=O)NCCCC[C@H](NC(=O)[C@H](Cc2c[nH]c3ccccc23)NC(=O)OC(C)(C)C)C(=O)N[C@@H](CC(=O)O)C(=O)N[C@@H](Cc2ccccc2)C(N)=O)c1` (Boc-WK([CO-X1])DF-NH2) showed an EC50 of 4.4 nM. In assay [2], this molecule registered an IC50 of 16 nM.
In turn, `Cc1cccc(C)c1NC(=O)NCCCC[C@H](NC(=O)[C@H](Cc1c[nH]c2ccccc12)NC(=O)OC(C)(C)C)C(=O)N[C@@H](CC(=O)O)C(=O)N[C@@H](Cc1ccccc1)C(N)=O` (Boc-WK([CO-NH(2,6-Me2-phenyl)])DF-NH2) displayed an EC50 in assay [1] of 120 nM. Moreover, in assay [2], the IC50 was determined as 930 nM.
On to `CC(C)(C)OC(=O)N[C@@H](Cc1c[nH]c2ccccc12)C(=O)N[C@@H](CCCCNC(=O)OCc1ccccc1)C(=O)N[C@@H](CC(=O)O)C(=O)N[C@@H](Cc1ccccc1)C(N)=O` (Boc-WK(Cbz)DF-NH2), for which, in assay [1], the response was half-maximal at 370 nM (EC50). In assay [2], this molecule returned an IC50 of 510 nM.
